Data as given in publication PMC5422321 (Drug Design, Development and Therapy, 2017).
Values joined by “and” are separate entries in the source; they are usually repeats but may differ in a detail not shown here. Equal entries are not always repeated. Where two headings read alike, the source gives them in different places.

Key:
[1] = tested on: α-tubulin acetylation in PC-3 cells; test: Western blot of acetylated α-tubulin in PC-3 cells; format: cell-based, human; conditions: 18 h
In short: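 PC-3 cells seeded overnight in complete medium, then treated 18 h with test compound (10 doses, threefold dilution). Washed with PBS and lysed in 1× SDS sample buffer. Lysates resolved on 12% Bis-Tris SDS-PAGE and transferred to nitrocellulose. Blocked 1 h in 3% nonfat milk, probed overnight with anti-acetyl-tubulin and a fluorescent secondary, scanned, then reprobed for total α-tubulin. One of three experiments shown.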

[2] = biological target: HDAC5 (Homo sapiens, UniProt Q9UQL6); test: HDAC biochemical assay
[3] = biological target: HDAC9 (Homo sapiens, UniProt Q9UKV0); test: HDAC biochemical assay
[4] = biological target: T1, HDAC8 (Homo sapiens, UniProt Q9BY41); test: HDAC biochemical assay; conditions: RHKAcKAc-AMC substrate
T1 sequence (Q9BY41 1-377): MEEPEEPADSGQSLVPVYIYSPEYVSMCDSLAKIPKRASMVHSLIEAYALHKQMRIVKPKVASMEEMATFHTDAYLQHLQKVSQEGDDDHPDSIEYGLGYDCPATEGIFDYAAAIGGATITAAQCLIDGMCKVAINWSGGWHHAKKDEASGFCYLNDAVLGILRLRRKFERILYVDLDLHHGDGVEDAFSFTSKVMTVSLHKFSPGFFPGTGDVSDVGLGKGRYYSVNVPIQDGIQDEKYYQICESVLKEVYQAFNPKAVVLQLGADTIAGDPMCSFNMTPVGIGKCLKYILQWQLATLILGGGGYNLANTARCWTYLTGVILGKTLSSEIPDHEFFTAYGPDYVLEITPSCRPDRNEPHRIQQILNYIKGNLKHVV

[5] = biological target: HDAC2 (Homo sapiens, UniProt Q92769); test: HDAC biochemical assay
[6] = tested on: several HDAC subtypes; test: Primary screening at 10 µM in HDAC enzymatic assay; format: biochemical; conditions: 10 µM of compound
In short: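 Recombinant HDACs run with fluorogenic AMC peptides: RHKKAc-AMC for HDAC1, 2, 3, 6, 10 and 11; RHKAcKAc-AMC for HDAC8; acetyl-Lys(trifluoroacetyl)-AMC for HDAC4, 5, 7 and 9. Substrate then added; developer digests deacetylated product; AMC fluorescence read.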

[7] = biological target: T2, HDAC6 (Homo sapiens, UniProt Q9UBN7); test: HDAC biochemical assay; conditions: AMC-labeled peptide substrate
T2 sequence (Q9UBN7 1-1215): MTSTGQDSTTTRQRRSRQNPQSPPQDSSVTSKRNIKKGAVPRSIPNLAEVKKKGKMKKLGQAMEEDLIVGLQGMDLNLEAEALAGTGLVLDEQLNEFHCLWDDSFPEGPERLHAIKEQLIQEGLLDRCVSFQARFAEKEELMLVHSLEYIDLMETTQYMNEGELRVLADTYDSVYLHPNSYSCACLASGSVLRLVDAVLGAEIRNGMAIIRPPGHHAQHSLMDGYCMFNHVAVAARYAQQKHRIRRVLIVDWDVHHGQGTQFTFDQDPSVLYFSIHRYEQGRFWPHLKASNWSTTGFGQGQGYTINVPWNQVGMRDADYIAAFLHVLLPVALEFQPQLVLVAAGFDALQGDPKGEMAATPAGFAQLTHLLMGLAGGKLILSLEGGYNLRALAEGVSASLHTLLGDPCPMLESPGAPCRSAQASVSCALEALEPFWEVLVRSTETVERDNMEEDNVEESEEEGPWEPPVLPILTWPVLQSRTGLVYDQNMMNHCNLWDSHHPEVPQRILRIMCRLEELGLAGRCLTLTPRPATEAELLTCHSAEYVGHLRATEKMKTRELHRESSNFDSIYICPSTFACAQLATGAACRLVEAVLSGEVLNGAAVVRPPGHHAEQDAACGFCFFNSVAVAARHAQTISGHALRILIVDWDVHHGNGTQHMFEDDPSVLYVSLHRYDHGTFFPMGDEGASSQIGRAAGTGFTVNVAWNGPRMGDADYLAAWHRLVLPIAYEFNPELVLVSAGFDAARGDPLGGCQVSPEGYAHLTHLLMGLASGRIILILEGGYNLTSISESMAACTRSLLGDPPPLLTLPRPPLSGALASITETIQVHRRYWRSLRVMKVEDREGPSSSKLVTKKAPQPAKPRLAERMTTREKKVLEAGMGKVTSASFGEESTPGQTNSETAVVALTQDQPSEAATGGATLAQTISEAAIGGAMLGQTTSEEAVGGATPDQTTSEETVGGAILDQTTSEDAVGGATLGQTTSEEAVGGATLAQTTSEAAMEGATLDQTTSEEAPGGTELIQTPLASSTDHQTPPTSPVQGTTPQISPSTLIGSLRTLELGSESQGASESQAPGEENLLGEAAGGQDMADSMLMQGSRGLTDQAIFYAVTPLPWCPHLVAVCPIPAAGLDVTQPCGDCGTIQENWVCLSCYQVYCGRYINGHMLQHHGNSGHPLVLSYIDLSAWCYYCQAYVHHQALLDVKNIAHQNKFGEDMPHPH

[8] = biological target: T3, HDAC7 (Homo sapiens, UniProt Q8WUI4); test: HDAC biochemical assay
T3 sequence (Q8WUI4 1-952): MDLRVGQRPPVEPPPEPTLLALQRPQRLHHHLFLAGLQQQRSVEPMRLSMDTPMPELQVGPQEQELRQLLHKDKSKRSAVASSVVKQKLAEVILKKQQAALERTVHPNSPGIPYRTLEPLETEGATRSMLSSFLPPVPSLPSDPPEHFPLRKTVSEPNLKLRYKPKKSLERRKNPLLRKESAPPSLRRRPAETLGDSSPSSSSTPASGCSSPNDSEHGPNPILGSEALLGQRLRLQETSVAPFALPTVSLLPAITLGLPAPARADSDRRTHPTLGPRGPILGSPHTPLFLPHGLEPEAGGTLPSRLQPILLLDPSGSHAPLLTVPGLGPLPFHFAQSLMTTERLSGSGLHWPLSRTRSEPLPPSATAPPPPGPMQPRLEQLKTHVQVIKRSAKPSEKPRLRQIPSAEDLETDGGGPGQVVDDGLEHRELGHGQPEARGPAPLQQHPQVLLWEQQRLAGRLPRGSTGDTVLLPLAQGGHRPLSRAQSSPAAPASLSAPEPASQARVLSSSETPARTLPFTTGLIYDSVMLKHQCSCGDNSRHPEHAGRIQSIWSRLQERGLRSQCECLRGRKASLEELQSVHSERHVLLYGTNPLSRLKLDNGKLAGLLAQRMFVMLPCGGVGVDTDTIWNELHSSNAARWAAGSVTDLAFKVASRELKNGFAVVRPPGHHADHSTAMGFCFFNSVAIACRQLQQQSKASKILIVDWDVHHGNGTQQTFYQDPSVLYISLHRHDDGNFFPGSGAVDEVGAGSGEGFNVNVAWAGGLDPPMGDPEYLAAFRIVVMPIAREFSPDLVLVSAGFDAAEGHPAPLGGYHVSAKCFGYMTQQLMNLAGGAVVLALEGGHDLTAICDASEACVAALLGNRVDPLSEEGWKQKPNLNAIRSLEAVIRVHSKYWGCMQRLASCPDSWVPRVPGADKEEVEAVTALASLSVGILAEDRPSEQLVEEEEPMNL

[9] = biological target: HDAC4 (Homo sapiens, UniProt P56524); test: HDAC biochemical assay
[10] = tested on: histone H3 acetylation in PC-3 cells; test: Western blot of histone H3 acetylation in PC-3 cells; format: cell-based, human; conditions: data not shown
[11] = tested on: 11 HDACs; test: HDAC biochemical assay, panel statements; conditions: up to 10 µM dose
[12] = biological target: T4, HDAC10 (Homo sapiens, UniProt Q969S8); test: HDAC biochemical assay
T4 sequence (Q969S8 1-669): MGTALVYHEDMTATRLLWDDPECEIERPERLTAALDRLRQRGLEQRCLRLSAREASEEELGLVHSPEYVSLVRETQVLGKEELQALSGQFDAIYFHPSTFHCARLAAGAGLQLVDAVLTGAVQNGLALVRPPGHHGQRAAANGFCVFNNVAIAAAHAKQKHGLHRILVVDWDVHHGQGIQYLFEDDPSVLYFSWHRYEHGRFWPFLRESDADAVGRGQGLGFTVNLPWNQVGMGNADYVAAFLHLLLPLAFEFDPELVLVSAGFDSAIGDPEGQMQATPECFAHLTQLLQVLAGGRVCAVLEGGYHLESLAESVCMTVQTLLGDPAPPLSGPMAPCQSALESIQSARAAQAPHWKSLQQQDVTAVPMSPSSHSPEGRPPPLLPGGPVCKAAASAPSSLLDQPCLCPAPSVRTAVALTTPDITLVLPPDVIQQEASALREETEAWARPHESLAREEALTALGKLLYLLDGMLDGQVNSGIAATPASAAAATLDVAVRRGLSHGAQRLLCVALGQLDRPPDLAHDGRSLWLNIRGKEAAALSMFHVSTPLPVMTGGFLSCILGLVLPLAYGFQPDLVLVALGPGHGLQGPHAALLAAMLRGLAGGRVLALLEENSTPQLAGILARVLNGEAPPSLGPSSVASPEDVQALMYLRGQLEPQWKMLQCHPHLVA

[13] = biological target: T5, HDAC11 (Homo sapiens, UniProt Q96DB2); test: HDAC biochemical assay
T5 sequence (Q96DB2 1-347): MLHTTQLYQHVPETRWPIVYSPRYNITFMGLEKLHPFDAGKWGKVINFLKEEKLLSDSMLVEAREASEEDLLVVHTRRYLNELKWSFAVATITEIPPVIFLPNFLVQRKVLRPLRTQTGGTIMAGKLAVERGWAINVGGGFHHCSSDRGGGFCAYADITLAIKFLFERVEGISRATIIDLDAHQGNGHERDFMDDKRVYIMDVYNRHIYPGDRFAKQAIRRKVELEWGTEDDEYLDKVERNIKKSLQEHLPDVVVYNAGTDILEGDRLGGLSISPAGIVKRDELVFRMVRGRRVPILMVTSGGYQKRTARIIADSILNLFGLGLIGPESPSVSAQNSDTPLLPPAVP

[14] = biological target: HDAC1 (Homo sapiens, UniProt Q13547); test: HDAC biochemical assay
[15] = biological target: HDAC3 (Homo sapiens, UniProt O15379); test: HDAC biochemical assay
Sequence of HDAC3 (O15379 whole entry): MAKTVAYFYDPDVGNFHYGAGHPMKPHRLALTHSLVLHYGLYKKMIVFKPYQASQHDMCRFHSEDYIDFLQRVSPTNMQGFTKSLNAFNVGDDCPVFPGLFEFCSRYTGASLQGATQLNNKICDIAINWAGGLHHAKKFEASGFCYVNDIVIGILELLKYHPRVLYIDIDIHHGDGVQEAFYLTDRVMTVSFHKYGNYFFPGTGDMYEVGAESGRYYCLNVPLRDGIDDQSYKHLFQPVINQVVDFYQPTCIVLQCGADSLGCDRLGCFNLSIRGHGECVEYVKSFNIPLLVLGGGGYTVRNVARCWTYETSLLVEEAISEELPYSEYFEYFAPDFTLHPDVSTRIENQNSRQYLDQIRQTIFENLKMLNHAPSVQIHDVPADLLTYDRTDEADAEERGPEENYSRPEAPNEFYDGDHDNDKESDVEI
Sequence of HDAC3 (Q9Y618 395-489 partner limits assumed): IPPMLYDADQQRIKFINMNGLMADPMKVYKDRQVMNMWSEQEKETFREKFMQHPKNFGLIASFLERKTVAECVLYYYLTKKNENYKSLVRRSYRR

Sequence of HDAC5 (Q9UQL6 whole entry): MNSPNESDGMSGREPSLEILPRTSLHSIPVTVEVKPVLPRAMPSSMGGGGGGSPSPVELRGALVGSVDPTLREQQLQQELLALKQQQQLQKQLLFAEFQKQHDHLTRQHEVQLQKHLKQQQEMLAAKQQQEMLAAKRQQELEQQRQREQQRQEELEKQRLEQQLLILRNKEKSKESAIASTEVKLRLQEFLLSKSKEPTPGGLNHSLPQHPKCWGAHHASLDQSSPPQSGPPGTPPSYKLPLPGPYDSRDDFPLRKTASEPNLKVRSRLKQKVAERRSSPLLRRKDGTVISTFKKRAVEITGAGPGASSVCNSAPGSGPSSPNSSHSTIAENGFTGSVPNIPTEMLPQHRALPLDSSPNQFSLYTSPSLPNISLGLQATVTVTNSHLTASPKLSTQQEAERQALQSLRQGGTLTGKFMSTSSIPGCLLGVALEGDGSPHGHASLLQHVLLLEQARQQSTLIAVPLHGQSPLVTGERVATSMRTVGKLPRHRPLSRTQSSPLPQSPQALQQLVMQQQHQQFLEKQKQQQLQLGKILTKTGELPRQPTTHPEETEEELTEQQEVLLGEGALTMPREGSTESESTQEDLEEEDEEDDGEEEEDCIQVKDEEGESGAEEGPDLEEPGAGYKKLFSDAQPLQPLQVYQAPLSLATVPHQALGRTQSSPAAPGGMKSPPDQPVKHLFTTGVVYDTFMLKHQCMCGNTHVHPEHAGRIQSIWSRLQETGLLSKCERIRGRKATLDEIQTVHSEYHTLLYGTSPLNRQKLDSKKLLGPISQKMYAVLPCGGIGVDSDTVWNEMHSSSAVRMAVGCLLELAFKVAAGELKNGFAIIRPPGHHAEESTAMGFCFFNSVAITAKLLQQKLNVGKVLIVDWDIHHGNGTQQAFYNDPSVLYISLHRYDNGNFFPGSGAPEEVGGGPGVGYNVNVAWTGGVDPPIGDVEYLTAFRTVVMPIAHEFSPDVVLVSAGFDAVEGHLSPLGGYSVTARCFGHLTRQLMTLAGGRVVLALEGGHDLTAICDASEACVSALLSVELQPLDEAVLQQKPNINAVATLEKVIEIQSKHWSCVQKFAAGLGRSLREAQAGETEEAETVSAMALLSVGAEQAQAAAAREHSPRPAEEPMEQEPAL
Sequence of HDAC2 (Q92769 whole entry): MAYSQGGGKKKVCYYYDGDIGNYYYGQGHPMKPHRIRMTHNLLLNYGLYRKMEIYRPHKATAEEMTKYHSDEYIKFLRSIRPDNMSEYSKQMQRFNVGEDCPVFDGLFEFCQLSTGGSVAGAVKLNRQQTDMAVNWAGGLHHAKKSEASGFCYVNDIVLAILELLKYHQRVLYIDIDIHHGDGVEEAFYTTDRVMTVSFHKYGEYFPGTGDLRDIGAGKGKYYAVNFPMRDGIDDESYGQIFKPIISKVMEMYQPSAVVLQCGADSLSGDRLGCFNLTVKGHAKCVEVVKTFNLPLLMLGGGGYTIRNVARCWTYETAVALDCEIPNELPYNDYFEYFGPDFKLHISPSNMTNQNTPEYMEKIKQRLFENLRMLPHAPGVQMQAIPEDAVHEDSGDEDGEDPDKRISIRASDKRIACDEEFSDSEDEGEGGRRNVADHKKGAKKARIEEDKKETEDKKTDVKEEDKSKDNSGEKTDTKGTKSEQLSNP
Sequence of HDAC9 (Q9UKV0 whole entry): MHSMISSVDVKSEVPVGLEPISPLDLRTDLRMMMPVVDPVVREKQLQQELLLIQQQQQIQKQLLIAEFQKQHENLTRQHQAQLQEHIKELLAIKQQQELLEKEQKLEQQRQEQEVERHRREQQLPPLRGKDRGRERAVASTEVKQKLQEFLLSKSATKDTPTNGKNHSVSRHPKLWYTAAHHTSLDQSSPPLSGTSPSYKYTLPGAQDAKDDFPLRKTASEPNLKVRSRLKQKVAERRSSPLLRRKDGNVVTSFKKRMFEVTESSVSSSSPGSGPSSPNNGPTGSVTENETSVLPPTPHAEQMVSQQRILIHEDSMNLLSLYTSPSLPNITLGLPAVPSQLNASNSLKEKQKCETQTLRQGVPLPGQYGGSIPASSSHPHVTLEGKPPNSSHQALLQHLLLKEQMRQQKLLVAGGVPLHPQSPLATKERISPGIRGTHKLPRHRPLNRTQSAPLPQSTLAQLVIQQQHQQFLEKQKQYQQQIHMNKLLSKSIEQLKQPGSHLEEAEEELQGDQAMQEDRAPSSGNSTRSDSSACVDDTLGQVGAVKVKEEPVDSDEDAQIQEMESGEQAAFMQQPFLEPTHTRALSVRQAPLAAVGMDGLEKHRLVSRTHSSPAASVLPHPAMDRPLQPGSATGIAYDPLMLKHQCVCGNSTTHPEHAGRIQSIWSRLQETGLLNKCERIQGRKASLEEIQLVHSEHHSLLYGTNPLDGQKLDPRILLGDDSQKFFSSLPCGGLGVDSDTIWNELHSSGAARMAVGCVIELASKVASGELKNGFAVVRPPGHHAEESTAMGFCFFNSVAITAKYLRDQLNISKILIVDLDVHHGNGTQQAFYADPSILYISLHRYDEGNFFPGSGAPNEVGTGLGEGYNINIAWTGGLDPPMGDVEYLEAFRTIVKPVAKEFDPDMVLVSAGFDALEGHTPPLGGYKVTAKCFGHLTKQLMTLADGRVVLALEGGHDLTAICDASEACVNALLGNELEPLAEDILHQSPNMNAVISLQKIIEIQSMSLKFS
Sequence of HDAC1 (Q13547 whole entry): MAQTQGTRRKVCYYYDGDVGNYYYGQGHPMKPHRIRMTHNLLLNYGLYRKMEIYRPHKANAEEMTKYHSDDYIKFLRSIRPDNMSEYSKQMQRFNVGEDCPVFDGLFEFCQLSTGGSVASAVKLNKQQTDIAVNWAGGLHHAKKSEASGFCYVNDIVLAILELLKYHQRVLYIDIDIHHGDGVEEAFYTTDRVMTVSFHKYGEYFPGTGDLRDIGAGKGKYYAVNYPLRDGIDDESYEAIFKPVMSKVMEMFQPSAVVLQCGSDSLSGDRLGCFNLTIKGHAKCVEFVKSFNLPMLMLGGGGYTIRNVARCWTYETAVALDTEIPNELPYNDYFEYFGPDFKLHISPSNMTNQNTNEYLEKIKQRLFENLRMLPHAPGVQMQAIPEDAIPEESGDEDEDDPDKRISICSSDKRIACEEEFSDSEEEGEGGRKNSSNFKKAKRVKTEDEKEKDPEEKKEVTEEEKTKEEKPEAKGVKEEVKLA
Sequence of HDAC4 (P56524 whole entry): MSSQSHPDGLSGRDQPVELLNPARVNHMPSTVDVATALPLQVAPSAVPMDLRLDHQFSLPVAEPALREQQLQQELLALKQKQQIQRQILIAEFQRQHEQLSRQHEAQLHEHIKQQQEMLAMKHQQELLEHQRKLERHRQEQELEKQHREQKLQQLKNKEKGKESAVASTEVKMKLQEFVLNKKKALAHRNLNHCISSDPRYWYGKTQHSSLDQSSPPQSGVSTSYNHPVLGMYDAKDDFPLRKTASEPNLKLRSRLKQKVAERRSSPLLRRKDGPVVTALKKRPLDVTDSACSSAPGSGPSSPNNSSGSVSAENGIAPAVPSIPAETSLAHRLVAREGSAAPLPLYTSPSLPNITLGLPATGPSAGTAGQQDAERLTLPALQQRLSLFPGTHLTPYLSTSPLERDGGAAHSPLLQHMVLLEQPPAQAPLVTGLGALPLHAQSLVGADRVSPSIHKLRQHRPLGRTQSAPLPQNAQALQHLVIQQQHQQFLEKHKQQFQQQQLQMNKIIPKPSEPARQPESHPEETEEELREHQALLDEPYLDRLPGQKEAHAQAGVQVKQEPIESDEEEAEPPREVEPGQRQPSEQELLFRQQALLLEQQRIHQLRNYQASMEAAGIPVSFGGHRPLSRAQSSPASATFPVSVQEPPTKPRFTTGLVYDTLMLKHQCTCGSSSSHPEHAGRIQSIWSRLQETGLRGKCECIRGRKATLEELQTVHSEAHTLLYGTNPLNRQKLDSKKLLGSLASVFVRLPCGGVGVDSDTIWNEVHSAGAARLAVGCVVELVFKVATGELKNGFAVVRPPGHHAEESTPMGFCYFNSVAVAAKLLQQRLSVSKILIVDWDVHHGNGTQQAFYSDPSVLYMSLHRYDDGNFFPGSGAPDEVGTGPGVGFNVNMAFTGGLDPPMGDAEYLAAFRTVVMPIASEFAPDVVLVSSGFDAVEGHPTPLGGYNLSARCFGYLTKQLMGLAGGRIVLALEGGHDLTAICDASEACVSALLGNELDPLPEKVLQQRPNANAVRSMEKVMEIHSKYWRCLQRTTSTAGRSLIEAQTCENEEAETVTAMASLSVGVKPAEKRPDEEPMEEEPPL

Compound: O=C(CCCCCCNC(=O)c1cnc(N(c2ccccc2)c2ccccc2)nc1)NO [ACY-1215]
- acetylated α-tubulin level [1]: significantly increased

Compound: O=c1c2ccccc2[se]n1-c1ccccc1 [Ebselen, 2-phenyl-1,2-benzisoselenazol-3(2H)-one]
- acetylated α-tubulin level [1]: not observed
- IC50 ([2]; HDAC5 IC50, biochemical HDAC assay, acetyl-Lys(trifluoroacetyl)-AMC substrate): 3.49 µM
- IC50 ([3]; HDAC9 IC50, biochemical HDAC assay, acetyl-Lys(trifluoroacetyl)-AMC substrate): 3.75 µM
- IC50 [4]: 1.2 µM and 1.21 µM
- IC50 [5]: > 10 µM
- inhibition in primary screening [6]: > 50%
- IC50 [7]: 6.99 µM
- IC50 [8]: > 10 µM
- IC50 [9]: > 10 µM
- effect on acetylation/deacetylation of histone H3 [10]: not observed
- inhibition of the other HDAC subtypes (other than HDAC5, HDAC6, HDAC8, HDAC9) [11]: no significant inhibition
- IC50 [12]: > 10 µM
- IC50 [13]: > 10 µM
- IC50 [14]: > 10 µM
- IC50 [15]: > 10 µM

Compound: Cc1ccccc1-n1sc2cc(F)ccc2c1=O [Thr101, 6-Fluoro-2-o-tolylbenzo[d] isothiazol-3(2H)-one]
- IC50 [2]: 1.57 µM
- IC50 [3]: 3.77 µM
- IC50 [5]: > 10 µM
- IC50 [7]: 4.14 µM
- IC50 [8]: 3.43 µM
- IC50 [9]: 6.07 µM
- IC50 [12]: > 10 µM
- IC50 [13]: > 10 µM
- IC50 ([14]; HDAC1 IC50, biochemical HDAC assay, AMC-labeled peptide substrate): 3.62 µM
- IC50 [15]: 4.24 µM
